Most compounds without a hit are left out; they make up all but 1.4% or so of the library.
CAL PDZ FP-1: untagged CAL PDZ binding inhibitors, primary screen, biochemical, fluorescence polarization, HTS. Golgi-associated PDZ and coiled-coil motif-containing protein (Homo sapiens), Q9HD26. purified CAL PDZ, TMR-peptide fluorescence polarization, 1 h. inhibition, % at 24.9 µM. actives 0.92% (n = 300,000);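 active means mean inhibition of at least 30% with at least half of replicates also reaching 30%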
CAL PDZ FP-2: CAL PDZ peptide-binding inhibitors, primary screen, biochemical, fluorescence polarization, Cer-tagged CAL PDZ, HTS. Golgi-associated PDZ and coiled-coil motif-containing protein (Homo sapiens), Q9HD26. purified CAL PDZ, TMR-peptide fluorescence polarization, 1 h. inhibition, % at 20 µM. actives 0.02% (n = 330,000). AID 504414, 2011;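 active means highest replicate inhibition of at least 40%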
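System: purified tagged CAL PDZ domain construct (CerCALP). Schedule: 1 h incubation at room temperature before polarization reading. Medium: 25 mM sodium phosphate pH 7.4, 150 mM NaCl, TCEP, IgG, Thesit. Read-out: percent inhibition from loss of millipolarization. Measured by: FP readout, S and P plane fluorescence. Probe or stimulus: fluorescent TMR peptide probe.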
ARNT TACC3 PPI: disruptors of ARNT/TACC3 protein interaction, primary screen, biochemical, AlphaScreen, single concentration; Transforming acidic coiled-coil-containing protein 3 (Homo sapiens), Q9Y6A5; AlphaScreen His-ARNT PAS-B/GST-TACC3 binding, luminescence; TACC3 fragment carries E629A point mutation; inhibition, % at 9.99 µM; actives 0.66% (n = 390,000); AID 623870, 2012;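 active means mean inhibition of replicates at least 50% and at least half of replicates each reaching 50%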
Dyrk1A ADPGlo: rat Dyrk1A kinase inhibitors, primary screen, biochemical, single point, plate reader; ADP-Glo luminescence, NFATc1 peptide; Dual specificity tyrosine-phosphorylation-regulated kinase 1A (Rattus norvegicus), Q63470; inhibition, % at 12.5 µM; actives 0.43% (n = 310,000); in the data active means inhibition above about 50%
Of the large screens only hits and unclear results are named; the others gave an inactive call.

O=C(COc1ccc2c(c1)OCO2)Nc1nccs1	CAL PDZ FP-1 53.4
CC(CO)NS(=O)(=O)c1ccc(Br)cc1F (configuration not stated)	CAL PDZ FP-1 40.2
COCC(=O)Nc1ccc2c(c1)C(=O)N(C)C[C@@H](OC)[C@H](C)CN(Cc1ccncc1)[C@@H](C)CO2	none (no result: CAL PDZ FP-1, CAL PDZ FP-2, Dyrk1A ADPGlo)
N#CCCN(Cc1ccccc1)C(=O)c1cccs1	CAL PDZ FP-1 active
CC1(CC(=O)N/N=C/c2cc(Br)c(O)cc2O)OCCO1	ARNT TACC3 PPI 75
COc1ccc(-c2cnc3c(c2)C(=O)N([C@@H](C)CO)C[C@H](C)[C@H](CN(C)Cc2cccnc2)O3)cc1	none (no result: CAL PDZ FP-1, CAL PDZ FP-2, Dyrk1A ADPGlo)
CC(C)Oc1cccc(C(=O)C2CCCN(C(=O)CCn3cnnn3)C2)c1 (configuration not stated)	CAL PDZ FP-1 77
N#C/C(=C/c1cn[nH]c1-c1ccc(Br)cc1)C(=O)O	CAL PDZ FP-1 33 (no result: Dyrk1A ADPGlo)
COCc1cn(CC[C@H]2CC[C@@H](NC(=O)c3ccccc3)[C@@H](CO)O2)nn1	none (no result: CAL PDZ FP-1, CAL PDZ FP-2, Dyrk1A ADPGlo)
CC(/C=N/Nc1nnc(C)c(=O)[nH]1)=C\c1ccccc1	none
COc1ccc(/C(C)=N\NC(=O)C(c2ccncc2)N2CCOCC2)cc1 (configuration not stated)	none (no result: CAL PDZ FP-1)
CC(C)C#Cc1cnc2c(c1)C(=O)N([C@H](C)CO)C[C@H](C)[C@@H](CN(C)C(=O)c1ccccn1)O2	none (no result: CAL PDZ FP-1, CAL PDZ FP-2, Dyrk1A ADPGlo)
COc1ccc(/C=N/NC(=O)CNC(=O)c2ccncc2)cc1OC	CAL PDZ FP-1 54.9
Cc1n[nH]c(=O)nc1N/N=C/c1ccco1	ARNT TACC3 PPI 53.0
Cc1cc(=O)n(C)c2ccccc12	none (no result: ARNT TACC3 PPI, Dyrk1A ADPGlo)
CCOC(=O)C1=NNC(C(=O)c2ccc(C)cc2)C1c1ccc(C)cc1 (configuration not stated)	none
Cc1ccc(C)c(NC(=S)N(CCN(C)C)C(C)c2ccccn2)c1 (configuration not stated)	none
O=C(NCc1ccc2c(c1)OCO2)c1cc(-c2ccccc2)on1	none
CN(C)S(=O)(=O)c1ccc(Cl)c(NC(=O)CN2CCc3ccccc3C2)c1	none
O=C(NCCN1CCOCC1)c1ccc(CS(=O)(=O)c2c(Cl)cccc2Cl)o1	CAL PDZ FP-1 32.1 (no result: ARNT TACC3 PPI)
CCOC(=O)c1[nH]ncc1[C@@H]1C[C@H]2CN(Cc3cccc(Cl)c3)C(=O)[C@]23CCCN13	CAL PDZ FP-1 46
O=C(O)CCN1C(=O)c2ccc(NC(=O)CCc3ccccc3)cc2C1=O	none
Cn1nnnc1Sc1ncnc2scc(-c3cccs3)c12	Dyrk1A ADPGlo 59.5
Clc1ccc(-c2ccc(CNCc3ccccn3)o2)cc1	ARNT TACC3 PPI 72.7
O=C(O)Cc1ccc(NC(=O)COc2ccc3ccccc3c2)cc1	none
CCC(=O)NC(c1cccs1)c1cc([N+](=O)[O-])c2cccnc2c1O (configuration not stated)	ARNT TACC3 PPI 70.7
O=C(NCCCN1CCOCC1)[C@H]1N[C@H]2c3ccc(C4=CCCCC4)c(=O)n3C[C@H]2[C@@H]1CO	none (no result: CAL PDZ FP-1, CAL PDZ FP-2, Dyrk1A ADPGlo)
CCOC(=O)/C(C#N)=C1/C=CN(c2ccc(C)cc2)C=N1	none
O=C(Nc1cc(Cl)ccc1N1CCOCC1)c1ccncc1	none (no result: Dyrk1A ADPGlo)
CCOC(=O)C1=NNC(C(=O)c2ccccc2)C1c1ccc(C)cc1 (configuration not stated)	CAL PDZ FP-1 59
COc1ccc(C2N(c3cc(C)on3)C(=O)C3CCCN32)cc1OC (configuration not stated)	CAL PDZ FP-1 50.8
Cc1cccc(N2NC(=O)/C(=C/c3ccc(-c4ccc(Cl)c(C(=O)O)c4)o3)C2=O)c1	CAL PDZ FP-1 96.8
CC(C)(Oc1ccc(Cl)cc1)C(=O)NCc1ccc(S(N)(=O)=O)cc1	CAL PDZ FP-1 77.3
CCOc1ccc(C2N(c3cc(C)on3)C(=O)C3CCCN32)cc1OC (configuration not stated)	none
O=C(Nc1nnc(C2=COCCO2)o1)c1ccc(S(=O)(=O)N2CCCC2)cc1	none
Cc1[nH]c2ccccc2c1C(=O)C(=O)NCCOc1ccccc1	CAL PDZ FP-1 45.9
CC(C)NC(=O)NC(=O)COC(=O)c1ccccc1Oc1ccccc1	CAL PDZ FP-1 76.0 (no result: CAL PDZ FP-2)
CC(C)NC(=O)NC(=O)COC(=O)c1ccccc1O	none (no result: Dyrk1A ADPGlo)
O=C1NC(=O)/C(=C/c2ccc(N3CCOCC3)o2)N1	CAL PDZ FP-1 31.1
Cc1nc(C)c(C(=O)C2=C(O)C(=O)N(CCN3CCOCC3)C2c2ccco2)s1 (configuration not stated)	ARNT TACC3 PPI 49
COC(=O)CNC(=O)CCC(=O)N1CCN(C(c2ccccc2)c2ccccc2)CC1	none
C[C@@H]1CCCCO[C@H](CN(C)C(=O)Cc2ccccc2)[C@@H](C)CN([C@H](C)CO)C(=O)c2cc(NC(=O)NC3CCCCC3)ccc2O1	none (no result: CAL PDZ FP-1, CAL PDZ FP-2, Dyrk1A ADPGlo)
Cc1ccc(S(=O)(=O)N(C)CC(=O)NCCCn2nc(C)cc2C)cc1	CAL PDZ FP-1 62.4 (no result: Dyrk1A ADPGlo)
O=C(NC1CCCN(Cc2ccc(Cl)cc2)C1)c1cccc(N2CCCC2=O)c1 (configuration not stated)	CAL PDZ FP-2 139.3
O=C(O)CCN(Cc1ccccc1)S(=O)(=O)c1ccc(Cl)cc1F	none
Cc1oc(/C=N/NC(=O)CC2(C)OCCO2)cc1Br	none
COCCCNC(=S)N(CCCO)Cc1cc2cc3c(cc2[nH]c1=O)OCCO3	CAL PDZ FP-1 41.7
CSc1nccc(-c2nn(-c3ccc(C)cc3)ccc2=O)n1	ARNT TACC3 PPI 58.2
NC(=O)C1CCN(C2=C(Cl)C(=O)c3ccccc3C2=O)CC1	none
COc1ccc(NC(=O)Nc2ccc3c(c2)CC(=O)N([C@@H](C)CO)C[C@@H](C)[C@H](CN(C)Cc2ccc(Cl)c(Cl)c2)O3)cc1	none (no result: CAL PDZ FP-1, CAL PDZ FP-2, Dyrk1A ADPGlo)
COCc1cn(CC[C@@H]2CC[C@@H](NC(=O)c3ccccc3)[C@@H](CO)O2)nn1	none (no result: CAL PDZ FP-1, CAL PDZ FP-2, Dyrk1A ADPGlo)
